High-throughput results deposited in PubChem by Broad Institute.
Compounds with a hit are over-represented: about 2.6% of the library has one in this group of screens.
AF4-AF9 inh: blocks AF4 peptide binding to human AF9 | 0.47% of 350,000 active | AlphaScreen, biotin-AF4 peptide binding to FLAG-AF9 | inhibition, % at 10 µM | AID 651704 | P42568;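 active = every replicate reaching a set inhibition limit, whatever the replicate mean, cut at about 25% in these data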;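 also: 0% = plate neutral control median and 100% = total signal loss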
Target sequence (P42568 whole entry, looked up): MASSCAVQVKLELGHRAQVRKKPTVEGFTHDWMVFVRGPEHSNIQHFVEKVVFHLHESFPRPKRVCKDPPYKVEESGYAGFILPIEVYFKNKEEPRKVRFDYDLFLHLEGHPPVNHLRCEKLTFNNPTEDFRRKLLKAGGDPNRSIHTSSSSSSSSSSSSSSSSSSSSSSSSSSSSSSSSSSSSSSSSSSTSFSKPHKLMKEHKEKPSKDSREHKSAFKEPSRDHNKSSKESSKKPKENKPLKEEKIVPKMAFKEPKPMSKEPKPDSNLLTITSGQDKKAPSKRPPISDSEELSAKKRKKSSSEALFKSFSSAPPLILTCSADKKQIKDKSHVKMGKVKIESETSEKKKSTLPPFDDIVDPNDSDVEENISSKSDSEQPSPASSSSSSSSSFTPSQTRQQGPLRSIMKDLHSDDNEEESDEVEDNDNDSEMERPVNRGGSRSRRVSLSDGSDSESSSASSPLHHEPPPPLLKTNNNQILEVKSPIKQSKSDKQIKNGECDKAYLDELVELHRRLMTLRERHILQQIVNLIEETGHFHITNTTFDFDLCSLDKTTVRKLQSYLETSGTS
GSIS activator: GLuc luminescence reporter in INS-1E cells, primary screen for activators of glucose-dependent secretion of insulin; 0.61% of 370,000 active; INS-1E GLuc reporter insulin secretion, 2-3 h; AID 743287; activation, % at 16.6 µM;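 active = lowest replicate activation of at least 40%, so every replicate reaches that level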;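 also: 0% = median of neutral control wells and 100% = median of IBMX positive control wells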
E-sel inducer: E-selectin induction on HUVECs; HUVEC E-selectin immunofluorescence imaging; normalized: neutral wells 0, TNF-alpha wells 100; activation, % at 7.58 µM; 0.37% of 260,000 active; AID 686992;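 active = mean E-selectin-positive cell signal at least 10% of the positive control, reached in at least 60% of replicates, without over 20% cell loss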
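Assay system: HUVEC primary endothelial cells. Input: 3,000 HUVEC seeded per well. Doses: one compound dose added by pin transfer. Read-out basis: % PE-positive cells. Benchmarks: TNF-alpha high, DMSO low. Detection: immunofluorescence imaging. Buffer or medium: EGM-2, gelatin.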
RAD52 anneal inh: inhibitors of human RAD52 DNA annealing; P43351; recombinant RAD52 DNA annealing, FRET fluorescence; inhibition, % at 18.7 µM; 0.46% of 360,000 active;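 active = every replicate showing at least 50% inhibition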
rRNA inh HTS: selective bacterial rRNA inhibition in E. coli; E. coli WT GFP vs humanized-ribosome RFP mutants, fluorescence, 24 h; stronger effect = lower value; DMSO median 0, no signal -100; GFP signal change (wild-type ribosome), % (test concentration not listed); 1.6% of 350,000 active;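 active = significant combined selectivity score with lowered wild-type GFP, culture density cut under 30%, mutant RFP and density less affected; inactive = any of these conditions unmet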
RAD54 inh: blocks human RAD54 Holliday junction branch migration | Q92698 | FAM/BHQ fluorescence | inhibition, % at 10.4 µM | 0.14% of 360,000 active;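 active = mean normalized replicate activity at least 40 and at least half of replicates scoring 40 or more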;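 also: 0% = median of neutral control wells and 100% = median of positive control wells; inhibitors cause a drop in the FAM fluorescence signal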
The depositor's hits bear a star; · = no result given; ! = not active in a repeat.

SMILES | AF4-AF9 inh | GSIS activator | E-sel inducer | RAD52 anneal inh | rRNA inh HTS | RAD54 inh
CCCCCCCC/C=C\CCCCCCCC(=O)O | -20 | · | -2 | -11 | · | ·
COc1cccc(N2CCN(CC(=O)Nc3ccccc3C(=O)NCCc3ccccc3)CC2)c1 | 2 | · | · | -19 | · | -9
O=c1c(O)c(-c2cc(O)c(O)c(O)c2)oc2cc(O)cc(O)c12 | -2 | · | 0 | -61 | -24* | 10
CC(=O)c1ccc(-c2c(C)cc3oc(=O)cc(-c4ccccc4)c3c2C)cc1 | 4 | 24 | · | -3 | -22* | 0
C[C@@H]1CCCCO[C@@H](CN(C)C(=O)Nc2ccc(C(F)(F)F)cc2)[C@H](C)CN([C@H](C)CO)C(=O)c2cc(NC(=O)Nc3ccccc3)ccc2O1 | -3 | -11 | 0 | -17 | 3 | 3
Cn1c(=O)c2c(nc(N3CCc4ccccc4C3)n2C)n(C)c1=O | 0 | 38 | 0 | -8 | -22* | -2
O=C(c1ccc(Cl)cc1)N1CCc2c([nH]c3ccccc23)C1C(F)(F)F (stereo unspecified) | 5 | · | · | -16 | -21* | 0
CC=Cc1ccc2n(c1=O)C[C@@H]1[C@@H](CO)[C@H](C(=O)N3CCc4ccccc4C3)N[C@H]21 (mixture of isomers) | 0 | 8 | 0 | -17 | -1 | 4
C[C@@H]1CN([C@H](C)CO)C(=O)c2cc(C#CCC3CCCC3)cnc2O[C@@H]1CN(C)C(=O)CN(C)C | 5 | 17 | 0 | 32 | -1 | 6
COc1ccc2c3c(n(C)c2c1)[C@@H](CO)N(C(=O)C1CCCCC1)CC31CCN(C(=O)c2ccncc2)CC1 | 3 | -5 | 0 | 10 | 2 | ·
Cc1ccc(C2=NN=C(NC(=O)CSc3nncn3C)SC2)cc1 | -1 | 3 | · | -30 | -23* | -6
O=C(CSc1nc2ccccc2s1)NCc1cc([N+](=O)[O-])ccc1O | -7 | · | 0 | -7 | -31* | -2
COc1ccc(NC(=O)N2CCCCN3[C@@H](CO)[C@H](c4ccc(C#Cc5ccccc5)cc4)[C@@H]3C2)cc1 | 19 | · | · | 69* | · | -7
COc1cc2c(cc1OC)-c1cc(Nc3ccccc3C)nc(=O)n1CC2 | 2 | 53* | · | 6 | -1 | -14
Cc1noc(C)c1NC(=O)Nc1ccc2c(c1)CC(=O)N([C@@H](C)CO)C[C@H](C)[C@@H](CN(C)C(=O)Nc1ccc(F)cc1)O2 | 2 | 14 | 73* | 4 | 7 | 7
C#Cc1ccc([C@@H]2C=C(C(=O)N3CCCCCCC3)O[C@H](OCCCCO)C2)cc1 | 1 | · | · | -26 | · | ·
CCN(CC)S(=O)(=O)c1cccc(-c2n[nH]c(=S)n2/N=C/c2ccc(OC(F)F)cc2)c1 | 2 | · | · | -8 | -18* | ·
Cc1nc2c(C)c(C)c(C)c(C)c2nc1C | -2 | · | -2 | 4 | 6 | -6
O=c1c(C(c2c(O)nc3n(c2=O)CCS3)c2cccc3ccccc23)c(O)nc2n1CCS2 | · | · | · | · | · | 54*
CC(=O)N(C)C[C@H]1Oc2ncc(C#C[C@H](C)O)cc2C(=O)N([C@H](C)CO)C[C@@H]1C | -3 | -6 | 0 | 12 | 4 | 4
CC(C)NC(=O)N(C)C[C@@H]1Oc2ccc(NC(=O)CCC(F)(F)F)cc2CC(=O)N([C@@H](C)CO)C[C@H]1C | -6 | 0 | 113* | -12 | 5 | 2
COc1ccc2c3c([nH]c2c1)[C@H](CO)N(C(=O)C1CCOCC1)CC31CN(Cc2cccc(F)c2)C1 | 1 | 2 | 0 | 4 | -2 | ·
Cc1ccc(NC(=O)c2ccc(NCCCN3CCC(C)CC3)c([N+](=O)[O-])c2)cc1F | 1 | 5 | -1 | 21 | -25* | ·
COCC(=O)N(C)C[C@H]1Oc2ncc(C#C[C@@H](C)O)cc2C(=O)N([C@H](C)CO)C[C@H]1C | -3 | 20 | 1 | -12 | 6 | 3
C[C@H](CO)N1C[C@H](C)[C@@H](CN(C)C(=O)Nc2cccc3ccccc23)Oc2c(NC(=O)Nc3ccc4c(c3)OCO4)cccc2C1=O | 6 | -17 | 0 | 0 | 1 | -2
SMILES | AF4-AF9 inh | GSIS activator | E-sel inducer | RAD52 anneal inh | rRNA inh HTS | RAD54 inh
CN(CC(=O)Nc1cccc(F)c1)C(=O)CN1c2cccc3cccc(c23)S1(=O)=O | 1 | -33 | -1 | -22 | -40* | 12
O=C(C[n+]1cc(-c2ccc(Cl)cc2)n2c1CCC2)Nc1nc(-c2ccccc2)cs1 | 6 | · | · | 9 | -44* | ·
COc1ccc(NC(=O)Nc2cccc3c2O[C@@H](CN(C)C(=O)NC2CCCCC2)[C@@H](C)CN([C@H](C)CO)C3=O)cc1 | 2 | -10 | 38* | -5 | -4 | 4
COCC(=O)Nc1ccc2c(c1)C(=O)N(C)C[C@H](OC)[C@@H](C)CN(CCC(F)(F)F)[C@@H](C)CO2 | 1 | -11 | 0 | 13 | -2 | -6
Cc1ccc2nc(-c3cccnc3)c(Nc3ccccc3C)n2c1 | 1 | 39 | 0 | -13 | 1 | -6
C/C(CC(=O)Nc1ccc2c(c1)OCCO2)=N\NC(=O)c1ccccc1F | -1 | 1 | · | 11 | 3 | -1
COc1cc(CN2[C@@H]3CNC[C@H]2C3c2ccc(-c3cccc(C)c3)cc2)cc(OC)c1 (stereo partly specified) | 3 | -13 | 0 | 59* | -10 | ·
COc1cccc(S(=O)(=O)N(C)C[C@@H]2OCc3cn(nn3)CCCC(=O)N([C@H](C)CO)C[C@@H]2C)c1 | · | -4 | 1 | · | -1 | ·
C=CCOc1c(Br)cc(/C=C2/NC(=S)N(C(C)=O)C2=O)cc1OC | -2 | -20 | · | -312 | -55 | ·
O=C(CN1C(=O)NC(Cc2ccccc2)C1=O)Nc1ccc(F)cc1 (stereo unspecified) | · | · | · | · | · | 12
O=C(C[C@H]1CC[C@@H]2[C@H](COC[C@@H](O)CN2Cc2cccc(Cl)c2)O1)Nc1nccs1 | 0 | -1 | 0 | -1 | 0 | -6
Nc1nc2ccc(Cl)cc2cc1C(=O)NCCc1ccc(Cl)cc1Cl | · | 62* | 0 | -12 | · | ·
O=C(C[C@H]1C[C@@H]2c3cc(NC(=O)C4CCOCC4)ccc3O[C@@H]2[C@@H](CO)O1)NCC1CC1 | -1 | -4 | 0 | -4 | 3 | -3
C[C@H](CO)N1C[C@H](C)[C@H](CN(C)Cc2ccc(Oc3ccccc3)cc2)Oc2ccc(NC(=O)CCCCCC(=O)Nc3ccccc3N)cc2CC1=O | 2 | 0 | 50* | 18 | -5 | -2
CO[C@H]1CN(C)C(=O)c2cc(NC(=O)Nc3ccc(Cl)c(Cl)c3)ccc2OC[C@@H](C)NC[C@H]1C | · | 3 | 0 | 52* | -5 | 31
COc1ccc(C2C3CCCCC3(O)CCN2C(=O)c2cccs2)cc1 (stereo unspecified) | 3 | 48* | · | · | · | -10
COc1ccc(/C=C2\Sc3ccc(C(=O)NC4CC4)cc3N(C)C2=O)cc1OC | 14 | 17 | · | -14 | -21 | 16
COc1ccccc1NC(=O)N1CCCCN2[C@H](CO)[C@@H](c3ccc(C#CC4CC4)cc3)[C@H]2C1 | 25* | · | · | 48 | · | ·
Nc1[nH]n2c(=O)cc(-c3ccccc3)nc2c1N=Nc1ccc(S(N)(=O)=O)cc1 | 7 | -7 | · | -8 | -24* | ·
O=C(NCCCn1ccnc1)C1CC(c2ccccc2Cl)=NO1 (stereo unspecified) | 28* | 10 | 5 | -4 | 2 | -4
